OX1R antag-1: antagonists of human orexin 1 receptor (OX1R); actives 1.8% (n = 330,000); OX1R-expressing cells, FRET antagonist read-out; inhibition, % at 6.6 µM; AID 485270, 2010; Orexin/Hypocretin receptor type 1 (Homo sapiens), O43613; in the data active = inhibition mostly above about 38%, no sharp cut-off; inactive = mostly below about 40%;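 note: 0% = agonist challenge alone and 100% = reference antagonist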
Target sequence (O43613 whole entry, looked up): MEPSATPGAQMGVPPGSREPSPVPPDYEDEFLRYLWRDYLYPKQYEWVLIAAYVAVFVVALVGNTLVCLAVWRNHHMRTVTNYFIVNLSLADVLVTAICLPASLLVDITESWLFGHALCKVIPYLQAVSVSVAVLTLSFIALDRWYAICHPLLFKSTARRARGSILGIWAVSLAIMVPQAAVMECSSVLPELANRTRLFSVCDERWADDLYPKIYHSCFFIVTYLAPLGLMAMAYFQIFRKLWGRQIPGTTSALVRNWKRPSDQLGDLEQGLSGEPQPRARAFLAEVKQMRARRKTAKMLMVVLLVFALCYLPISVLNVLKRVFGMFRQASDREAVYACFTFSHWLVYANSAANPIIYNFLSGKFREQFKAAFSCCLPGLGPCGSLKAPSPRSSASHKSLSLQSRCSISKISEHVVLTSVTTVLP
CHO parental Ca: ATP-evoked calcium signal inhibitors, parental CHO, primary screen, counter-screen for OX1R antagonist project, cell-based, fluorescence, Fluo-8 calcium dye. parental CHO-K1, ATP-induced calcium, Fluo-8 fluorescence. inhibition, % at 5.6 µM. actives 0.63% (n = 330,000);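 active = inhibition above that plate's mean sample inhibition plus 3 SD, cut at about 26% in these data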;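 note: 0% = ATP-challenged DMSO wells and 100% = DMSO wells without ATP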
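material = parental CHO cells | also added = ATP as calcium-mobilizing challenge | dosing = single point at 5.6 µM | detection = intracellular calcium via Fluo-8 no-wash fluorescent dye | read-out = % inhibition | benchmarks = low control ATP plus DMSO, high control DMSO only | repeats = one well per compound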
OX1R antag-2: OX1R (HCRTR1) antagonists, primary screen, fluorescence, CHO/OX1R cells, Fluo-8 calcium, orexin A. Fluo-8 calcium fluorescence. inhibition, % at 5 µM. actives 0.43% (n = 330,000). AID 434989, 2010. Orexin/Hypocretin receptor type 1 (Homo sapiens), O43613;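 active = inhibition above its plate's threshold, mean inhibition of all tested compounds on the plate plus 3 SD, cut at about 37% in these data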;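 note: 0% = orexin A challenge wells and 100% = SB-334867-A antagonist wells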
M1 ag parental: counter-screen for M1 agonists: effect in parental CHO-K1 cells; Fluo-8 calcium fluorescence; scaled to maximal ATP response, vehicle zero; activation, % at 3 µM; actives 0.48% (n = 360,000); AID 602248, 2012; in the data active = activation above about 15%;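 note: untransfected CHO-K1 host cells lacking M1 receptor as counterscreen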
M1 PAM parental: nonselective calcium activators in parental CHO-K1 cells, primary screen, counter-screen for M1 PAM project, cell-based, Fluo-8 calcium fluorescence, full deck, 1536-well; actives 0.02% (n = 360,000); ATP EC20; 0% at ATP EC20, 100% at ATP max; activation, % at 3 µM;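 active = activation above the run cutoff, the mean activation of all test compounds plus 3 SD, cut at about 40% in these data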;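 note: peak over basal fluorescence ratio in a 140 s read after ATP addition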
CHO-K1 Ca antag: counter-screen for M1 antagonists: effect in parental CHO-K1 cells | ATP-induced calcium, Fluo-8 fluorescence | inhibition, % at 3 µM | actives 0.6% (n = 360,000) | AID 602250;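 active = inhibition above a per-plate cutoff, the plate's mean sample inhibition plus 3 SD, cut at about 24% in these data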;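 note: 0% = DMSO plus EC80 ATP and 100% = DMSO alone without ATP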
Numbers without * were called inactive; · = not tested or not shown. Rows were chosen to be rich in hits. Some 2.9% of all compounds tested hit in one or more screens of this group.

SMILES	OX1R antag-1	CHO parental Ca	OX1R antag-2	M1 ag parental	M1 PAM parental	CHO-K1 Ca antag
Cc1cc(-c2ccc(C(C)C)c(S(=O)(=O)N3CC(=O)Nc4ccccc43)c2)on1	39*	-8	-2	6	19	-9
c1ccc(Cn2nnnc2C(c2cccs2)N2CCc3ccccc3C2)cc1 (centres undefined)	5	-9	-4	14	19	1
Cc1nc2cc(-c3ccc(F)cc3)[nH]n2c(=O)c1C	46	42*	28	0	-1	-5
CC(=O)N=C1SC2CS(=O)(=O)CC2N1c1cccc(Cl)c1Cl (centres undefined)	6	-14	-10	0	10	-7
O=C(Nc1nccs1)c1ccc2nccnc2c1	46*	-17	-4	1	18	-3
O=C(NCCNc1ccc([N+](=O)[O-])cc1C(F)(F)F)c1ccccc1F	42	42*	27	3	-5	2
O=C1c2cccc3c(O)ccc(c23)C(=O)N1c1ccc(Cl)cc1	19	69*	85*	18*	-20	7
COC(=O)[C@H](C)NC(=O)NC1CCCc2ccccc21 (some centres undefined)	4	36*	61*	4	29	-10
Cc1cc(C(=O)COC(=O)CNC(=O)c2ccccc2)c(C)n1CC1CCCO1 (centres undefined)	21	-13	-16	1	8	-1
O=C(NCCc1ccccc1)C1CCCN(S(=O)(=O)c2cccc3nsnc23)C1 (centres undefined)	36	-30	-25	2	-4	1
O=C(COc1ccccc1)Nc1nc2cc3c(cc2s1)OCO3	18	31*	0	1	5	-3
N#CN(CC(N)=O)c1nc(N2CCCCC2)nc(N2CCCCC2)n1	9	-3	-10	0	-9	28*
Cc1cccc(NC(=O)CN2C(=O)NC3(CCCC3)C2=O)n1	22	12	-6	1	0	-13
CC(C)CN(C(=O)COC(=O)c1ccccc1NCc1ccco1)c1c(N)n(Cc2ccccc2)c(=O)[nH]c1=O	75*	-19	13	0	2	5
O=C(O)CCNc1nc(-c2ccccc2)nc2ccccc12	14	3	9	0	18	-3
CC1(C(=O)NCc2ccccc2)CCC(=O)N1C1CCN(Cc2ccccc2)CC1 (centres undefined)	·	·	·	1	8	-29
CCOc1cc(C=O)cc(Br)c1OCC(=O)NCCc1ccccc1	4	-10	-17	2	1	-6
CCCNC(=O)C1(C)CCCN(C(=O)c2ccccc2F)C1 (centres undefined)	·	·	·	0	22	-6
O=C1/C(=C/c2ccc(N3CCOCC3)o2)SC(=Nc2ccccc2)N1CCc1c[nH]c2ccccc12	1	92*	75*	5	14	5
CCCS(=O)(=O)N1CCCC(C(=O)Nc2ccc3c(c2)CCC3)C1 (centres undefined)	15	-12	-21	2	11	-9
COc1ccc(NC(=O)c2ccccc2OCc2ccc(F)cc2)c(OC)c1	7	-34	-10	1	43*	-23
O=C(CCNC(=O)c1ccc(Br)cc1)NC1CCCc2ccccc21 (centres undefined)	21	-18	-18	2	0	-1
Cc1cc(C)nc(/N=C(\N)Nc2ccc(C(C)C)cc2)n1	1	-3	0	16*	-4	4
O=C(Nc1cccc(Cl)c1)Nc1cccc(Cl)c1	92*	74*	39*	13	6	21
O=C(Nc1cccc(Cl)c1)c1cccc(Oc2ccc([N+](=O)[O-])cc2Cl)c1	42	10	-3	0	-9	17
SMILES	OX1R antag-1	CHO parental Ca	OX1R antag-2	M1 ag parental	M1 PAM parental	CHO-K1 Ca antag
C=CCn1c(C)cc(C(=O)COC(=O)/C=C/c2c(C)nn(C3CCS(=O)(=O)C3)c2Cl)c1C (centres undefined)	22	-5	-8	3	-13	11
COc1ccccc1/C=C/CN1CCCC(CO)(Cc2cccc(Cl)c2)C1 (centres undefined)	69*	34*	61*	3	-16	12
Cc1ccc(/C=N/Nc2nncn2N)cc1	43*	-4	1	0	0	-15
Cc1ccc(Cn2nnc3c(=O)n(CC(=O)OCc4ccccc4)cnc32)cc1	9	31*	36	7	16	-19
FC(F)(F)c1nc2cc3nc4ccccc4[nH]c3cc2n1	54*	-8	-9	3	-8	1
CCN(C(=O)C1CCN(c2nc(-c3ccc(OC)cc3)no2)CC1)c1ccc(OC)cc1	19	36*	-3	6	12	10
CCCS(=O)(=O)NC(=O)C1(C)CCCN(C(=O)c2ccccc2F)C1 (centres undefined)	·	·	·	0	-9	-7
COc1ccc(N=CC2=C(Nc3ccc(OC)cc3)c3c(C)nn(-c4ccccn4)c3CC2)cc1	20	31*	20	·	·	·
Cc1cc(=O)[nH]c(SCC(=O)Nc2ccc(N3CCCCC3)cc2)n1	9	43*	37	0	-12	-5
CCOc1cc(/C=C2\SC(=S)N(C(C(=O)O)c3ccccc3)C2=O)ccc1O (centres undefined)	15	28	10	29*	0	9
Cc1nn(-c2ccccc2)c(C)c1NC(=O)COc1cc(F)ccc1[N+](=O)[O-]	4	0	7	18*	-23	11
COc1ccc(NC(=O)C2CC(c3ccccc3Cl)=NO2)cc1 (centres undefined)	8	-5	-23	2	8	-2
CC(=O)Nc1ccccc1Nc1cc(C#N)c(C#N)cc1[N+](=O)[O-]	58*	1	-17	0	-9	20
Cc1ccccc1CCNC(=O)Cn1ccc2cc(S(=O)(=O)N3CCCC3)ccc21	46*	-16	16	1	12	4
C[C@@H]1CN([C@H](C)CO)C(=O)c2cc(Br)cnc2O[C@@H]1CN(C)C(=O)NC1CCCC1	·	·	·	1	9	-6
CN(CC(=O)Nc1ncn[nH]1)S(=O)(=O)c1cc(Cl)ccc1Cl	4	-5	-3	9	15	0

High-throughput results (PubChem)
